Experimental data of several laboratories.
Each line is one published result; the experiments were not run side by side.
Target: cAMP-dependent protein kinase catalytic subunit alpha (PRKACA, Homo sapiens, UniProt P17612)

| Compound | effect on | action | technique | tested at | measurement | value |
| --- | --- | --- | --- | --- | --- | --- |
| CO[C@@H]1[C@H](N(C)C(=O)c2ccccc2)C[C@H]2O[C@]1(C)n1c3ccccc3c3c4c(c5c6ccccc6n2c5c31)C(=O)NC4 | enzyme activity | inhibitor | – | 1 µM | inhibition | 59% |
| N#Cc1ccc(NC(=O)Nc2ccccc2)cc1 | cell-free assay | – | competition with immobilised ligand | 25 µM | remaining binding | 85% |
| C=CC(=O)N1CCC([C@@H]2CCNc3c(C(N)=O)c(-c4ccc(Oc5ccccc5)cc4)nn32)CC1 | enzyme activity | inhibitor | – | 1 µM | inhibition | 9% |
| COc1ccc2oc(-c3ccc4nc(N)oc4c3)c/c(=N\c3ccccc3NC(=O)CCN)c2c1 | binding | – | – | 1 µM | remaining binding | 111% |
| CN1CCN(C(=O)c2ccc(NC(=O)Nc3ccc(N(C)c4ccnc(Nc5ccc(CS(C)(=O)=O)cc5)n4)cc3)cc2)CC1 | cell-free assay | – | – | 1 µM | remaining signal | 100% |
| CCCCC(=O)Nc1ccc(-c2ccc3ncn(CCC)c(=O)c3c2)cn1 | binding | – | competition with immobilised ligand | 0.5 µM | remaining binding | 97% |
| COc1ccc2[nH]c3c4[nH]c5ccc(OC)cc5c4c4c(c3c2c1)C(=O)NC4=O | cell-free assay | – | – | 1 µM | remaining signal | 87% |
| C#Cc1cnc(Nc2ccnc(CO)c2)nc1Nc1ccccc1S(C)(=O)=NC#N (centres unmarked) | cell-free assay | – | – | 1 µM | remaining signal | 100% |
